For data set [1], the system named is Mus musculus. The data set is described as follows: Phototoxicity in UV light irradiated Swiss Albino mouse assessed as ear thickness at 140 mg/kg, po. Format: organism-based. Details: dose 140 mg/kg, route oral. The following applies: in vivo. Summed up:
(§1)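 Female Swiss albino mice (~2 months, 20-25 g) were fasted ≥18 h and given 140 mg/kg orally by gavage; controls received 0.5% Na-CMC vehicle at 10 mL/kg. UVA started right after dosing, 4 h (~18 J/cm2). Ear thickness was measured before dosing and at 4, ~24, 48, 72 and 96 h, reported as mean of left and right ears ± SEM.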

In data set [2] the test system is Mus musculus. Description: Phototoxicity in Swiss Albino mouse assessed as ear erythema at 140 mg/kg, po after 96 hrs of irradiation. The format is organism-based. Also on record: dose 140 mg/kg, route oral. The conditions noted are these: in vivo.
Data set [3] relates to Vero. Description: Cytotoxicity against Vero cells after 72 hrs by MTT assay. The format is cell-based. The following applies: Chlorocebus sabaeus. Summed up: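 Vero cells were exposed to serially diluted compound up to 62.5 µg/mL for 72 h. Viability was read by cellular conversion of MTT to formazan (CellTiter 96 non-radioactive proliferation assay), and IC50 was derived.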
On the technique in general: Tetrazolium dyes change colour on reduction, which living cells bring about.

Data set [4] concerns Mus musculus. The data set is described as follows: Phototoxicity in Swiss Albino mouse assessed as ear erythema at 140 mg/kg, po after 4 hrs of irradiation. Format: organism-based. Details: dose 140 mg/kg, route oral. The following applies: in vivo.
For data set [5], the system named is Mycobacterium tuberculosis. The data set is described as follows: Antimycobacterial activity against Mycobacterium tuberculosis H37Rv by agar dilution method. Format: functional. Summed up:
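MIC was determined by agar dilution, in duplicate.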
In general terms: In agar dilution, organisms are placed on agar that contains the substance at set levels.

Data set [6] relates to Mus musculus. The data set is described as follows: Phototoxicity in Swiss Albino mouse assessed as ear thickness at 140 mg/kg, po after 72 hrs of irradiation. Format: organism-based. Details: dose 140 mg/kg, route oral. The conditions noted are these: in vivo. Put shortly:
as §1

Data set [7] concerns Mycolicibacterium smegmatis. Description: Antimicrobial activity against Mycobacterium smegmatis by agar dilution method. Format: functional. Put shortly:
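Agar dilution against M. smegmatis ATCC 14468; MIC determined in duplicate.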

The subject of data set [8] is Mus musculus. Description: Phototoxicity in Swiss Albino mouse assessed as ear erythema at 140 mg/kg, po after 24 hrs of irradiation. Format: organism-based. Details: dose 140 mg/kg, route oral. The following applies: in vivo.
Data set [9] relates to Mus musculus. The data set is described as follows: Phototoxicity in Swiss Albino mouse assessed as ear thickness at 140 mg/kg, po after 4 hrs of irradiation. The format is organism-based. Also on record: dose 140 mg/kg, route oral. The conditions noted are these: in vivo. Put shortly:
as §1

Data set [10] concerns Mus musculus. Description: Phototoxicity in UV light irradiated Swiss Albino mouse assessed ear erythema at 140 mg/kg, po. The format is organism-based. Also on record: dose 140 mg/kg, route oral. The conditions noted are these: in vivo.
For data set [11], the system named is Mus musculus. The data set is described as follows: Phototoxicity in Swiss Albino mouse assessed as ear erythema at 140 mg/kg, po after 48 hrs of irradiation. Also on record: dose 140 mg/kg, route oral. The following applies: in vivo. Format: organism-based.
The test system of data set [12] is Mus musculus. Description: Phototoxicity in Swiss Albino mouse assessed as ear thickness at 140 mg/kg, po after 48 hrs of irradiation. The conditions noted are these: in vivo. Details: dose 140 mg/kg, route oral. Format: organism-based. Put shortly: as §1
For data set [13], the system named is Mus musculus. Description: Phototoxicity in Swiss Albino mouse assessed as ear erythema at 140 mg/kg, po after 72 hrs of irradiation. Format: organism-based. Also on record: dose 140 mg/kg, route oral. The following applies: in vivo.
Data set [14] has as its system Mus musculus. The data set is described as follows: Phototoxicity in Swiss Albino mouse assessed as ear thickness at 140 mg/kg, po after 24 hrs of irradiation. The format is organism-based. Details: dose 140 mg/kg, route oral. The conditions noted are these: in vivo. Summed up:
as §1

The nature of data set [15]: Inhibition of Mycobacterium smegmatis DNA gyrase supercoiling activity. Also on record: species or system Mycolicibacterium smegmatis. Put shortly:
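Gyrase purified from M. smegmatis was preincubated with compound in DMSO (5% DMSO in reaction). 400 ng relaxed pUC18 was added in 35 mM Tris-HCl pH 7.5, 5 mM MgCl2, 25 mM K-glutamate, 2 mM spermidine, 2 mM ATP, BSA, tRNA and 5% glycerol, 1 h at 37 °C. Samples were heat-inactivated, run on 1% agarose in TAE, and ethidium-stained; IC50 was derived.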

The test system of data set [16] is Mus musculus. Description: Phototoxicity in Swiss Albino mouse assessed as ear thickness at 140 mg/kg, po after 96 hrs of irradiation. The format is organism-based. Also on record: dose 140 mg/kg, route oral. The following applies: in vivo. Summed up:
as §1

This passage reports Activity, IC50 and MIC results from ChEMBL document CHEMBL1138270, “Antimycobacterial activities of novel 1-(cyclopropyl/tert-butyl/4-fluorophenyl)-1,4-dihydro- 6-nitro-4-oxo-7-(substituted secondary amino)-1,8-naphthyridine-3-carboxylic acid” (J Med Chem, 2007).

Each structure is given as a SMILES string. ≈ marks a conversion by molar mass, not a printed value.

As a reminder, the IC50 is the concentration at which inhibition is half-maximal. Low values mean greater potency in that assay, high ones weaker potency in that assay. A word on the MIC: it is the lowest concentration found to suppress growth. A low value points to greater potency.

In the case of `CC(C)(C)n1cc(C(=O)O)c(=O)c2cc([N+](=O)[O-])c(N3CCSCC3)nc21`, the Activity in [1] is reported as 0.27 mm; in data set [2] it was “Non-toxic”; in [4], “Non-toxic”; in [6], 0.3 mm; in [8], “Non-toxic”; in data set [9] it was 0.28 mm. The Activity result in data set [10] is “Non-toxic”; in data set [11], “Non-toxic”; in data set [12], 0.29 mm; in [13], “Non-toxic”; in data set [14], 0.28 mm; in [16], 0.32 mm. In addition, the IC50 was 79.6 µM in data set [3] and 102 µM in data set [15]. Also, the MIC in [5] was 0.99 µM (≈ 0.389 µg/mL); in [7], 1.99 µM (≈ 0.781 µg/mL).

Take `O=C(O)c1cn(-c2ccc(F)cc2)c2nc(N3CCSCC3)c([N+](=O)[O-])cc2c1=O`: the Activity is on record as 0.25 mm in data set [1]; “Non-toxic” in data set [2]; “Non-toxic” in data set [4]; 0.29 mm in [6]; “Non-toxic” in data set [8]; 0.27 mm in data set [9]. Besides, the Activity entry is listed as “Non-toxic” in [10]; “Non-toxic” in data set [11]; 0.26 mm in [12]; “Non-toxic” in data set [13]; 0.26 mm in [14]; 0.29 mm in data set [16]. Besides, the 50% inhibitory concentration (IC50) in [3] was 72.6 µM; in data set [15], more than 232 µM. Further, the MIC is 0.44 µM (≈ 0.189 µg/mL) in [5] and 1.81 µM (≈ 0.779 µg/mL) in data set [7].

`O=C(O)c1cn2c(n1)CN(c1nc3c(cc1[N+](=O)[O-])c(=O)c(C(=O)O)cn3-c1ccc(F)cc1)CC2`: the Activity in data set [1] is 0.27 mm; in data set [2] it was “Non-toxic”; in data set [4] it was “Toxic”; in data set [6], 0.33 mm; in data set [8], “Toxic”; in [9], 0.32 mm. Also, the Activity result in data set [10] is listed as “Non-toxic”; in data set [11], “Non-toxic”; in data set [12] it was 0.32 mm; in data set [13] it was “Non-toxic”; in [14], 0.33 mm; in data set [16], 0.33 mm. Besides, the IC50 is more than 126 µM in data set [3] and more than 202 µM in data set [15]. Moreover, the minimum inhibitory concentration (MIC) in data set [5] amounted to 0.38 µM (≈ 0.188 µg/mL); in data set [7], 1.58 µM (≈ 0.781 µg/mL).

Consider `CCn1cc(C(=O)O)c(=O)c2cc(F)c(N3CCNC(C)C3)c(F)c21` (stereo not given) [LOMEFLOXACIN], for which the Activity in data set [1] is 0.31 mm; in data set [2], “Toxic”; in data set [4], “Toxic”; in [6], 0.64 mm; in data set [8], “Toxic”; in data set [9] it was 0.4 mm. Besides, the Activity entry in [10] is given as “Toxic”; in [11], “Toxic”; in data set [12], 0.53 mm; in data set [13] it was “Toxic”; in [14], 0.48 mm; in [16], 0.6 mm.

Take `COc1ccc(CC2C3=C(CCCC3)CCN2c2nc3c(cc2[N+](=O)[O-])c(=O)c(C(=O)O)cn3C2CC2)cc1` (stereo not given): the Activity in data set [1] is listed as 0.33 mm; in data set [2], “Non-toxic”; in [4], “Non-toxic”; in [6], 0.36 mm; in [8] it was “Non-toxic”; in data set [9] it was 0.34 mm. Moreover, the Activity result in data set [10] is “Non-toxic”; in [12] it was 0.38 mm; in [13], “Non-toxic”; in data set [14], 0.34 mm; in data set [16], 0.33 mm. The results for the concentration for half-maximal inhibition (IC50) in [3] and in data set [15] were 118 µM and 56.5 µM, respectively. In addition, the MIC in [5] is 5.89 µM (≈ 3.13 µg/mL); in data set [7], 1.47 µM (≈ 0.78 µg/mL).
